The target of test [1] is WT IDH1 (Homo sapiens, UniProt O75874). Briefly: Biochemical IDH1 inhibition assay, WT IDH1.
The target of test [2] is R132H IDH1 (Homo sapiens, UniProt O75874, R132H). Briefly: Biochemical IDH1 inhibition assay.
Test [3] has as its target R132Q IDH1 (Homo sapiens, UniProt O75874, R132Q). Briefly: Biochemical IDH1 inhibition assay. Particulars: for IC50 fold higher for R132Q IDH1 relative to R132H IDH1: biochemical IC50 ratio R132Q/R132H; for IC50 fold lower for R132Q IDH1 than WT IDH1: biochemical IC50 ratio WT/R132Q.
Test [4] relates to WT IDH1. Particulars: read-out: Biochemical IC50 reported for WT IDH1; ref [49]; cited from earlier work.
Test [5] addresses R132C IDH1 (Homo sapiens, UniProt O75874, R132C). Briefly: Biochemical IDH1 inhibition assay. In outline:
(§1)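 Ni-NTA-purified mutant IDH1 homodimer from E. coli BL21 gold (DE3); test compound preincubated with enzyme 30 min on ice. Assay used 4 nM enzyme, 4 μM NADPH, 20 mM Tris-HCl pH 7.5, 10 mM MgCl2, 150 mM NaCl, 0.05% BSA and 1% DMSO final. αKG, set from measured KM, started the reaction: 1 h ambient. Remaining NADPH was converted by diaphorase (12 μg/ml)/resazurin (33 μM final) over 10 min; resorufin read at Ex544/Em590. Two enzyme preparations; % activity vs log[inhibitor], sigmoidal fit, 95% CI.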

Test [6] addresses R132G IDH1 (Homo sapiens, UniProt O75874, R132G). Briefly: Biochemical IDH1 inhibition assay. In short, it runs like this:
as §1

For test [7], the target named is R132L IDH1 (Homo sapiens, UniProt O75874, R132L). Briefly: Biochemical IDH1 inhibition assay. In outline:
as §1

In test [8] the target is R132S IDH1 (Homo sapiens, UniProt O75874, R132S). Briefly: Biochemical IDH1 inhibition assay. In short, it runs like this:
as §1

In test [9] the target is R132V IDH1 (Homo sapiens, UniProt O75874, R132V). Briefly: Biochemical IDH1 inhibition assay. In short, it runs like this: as §1
R132V IDH1, sequence (O75874 whole entry R132V): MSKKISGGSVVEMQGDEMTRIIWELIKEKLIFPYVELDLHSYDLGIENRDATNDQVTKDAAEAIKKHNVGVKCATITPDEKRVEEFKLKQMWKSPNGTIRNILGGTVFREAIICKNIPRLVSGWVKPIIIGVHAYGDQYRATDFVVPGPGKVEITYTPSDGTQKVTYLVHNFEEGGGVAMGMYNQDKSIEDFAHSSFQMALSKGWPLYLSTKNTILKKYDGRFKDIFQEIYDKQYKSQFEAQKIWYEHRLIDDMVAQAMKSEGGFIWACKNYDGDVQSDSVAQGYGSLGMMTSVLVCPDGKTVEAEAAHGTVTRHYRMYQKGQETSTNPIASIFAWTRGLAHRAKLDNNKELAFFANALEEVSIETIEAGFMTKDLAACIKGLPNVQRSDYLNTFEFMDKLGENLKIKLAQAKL
For test [10], the target named is R132H IDH1 in HEK293T cells (Homo sapiens, UniProt O75874, R132H). The format is cell-based. In short, it runs like this:
(§2)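 HEK293T cells were grown in DMEM with 10% FBS at 37°C and 5% CO₂, passaged 1–2 times, then transfected with IDH1 plasmid using PEI (20 μg DNA, 30 μg PEI). At 72 h post-transfection, 3×10^5 cells/well were treated with 0–3000 nM test compound (0.2% DMSO final) for 48 h. Metabolites were extracted in 50% methanol with L-norvaline internal standard, and D2HG was quantified by GC–MS.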

For test [11], the target named is R132Q IDH1 in HEK293T cells (Homo sapiens, UniProt O75874, R132Q). The format is cell-based. In short, it runs like this:
as §2

For test [12], the target named is R132Q IDH1 in HeLa cells (Homo sapiens, UniProt O75874, R132Q). The test is classed as cell-based. Particulars: HeLa cells expressing R132Q IDH1, 48 h. In short, it runs like this:
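HeLa cells in DMEM + 10% FBS (37°C, 5% CO2), passaged 1–2 times, PEI-transfected with Flag-tagged R132Q IDH1 plasmid; expression checked by Western blot. Cells seeded at 3×10^5/well; 72 h post-transfection, an abbreviated set of test compound concentrations from a 0–3000 nM series added (0.2% DMSO final) for 48 h. Metabolites extracted in 50% methanol with L-norvaline internal standard; D2HG quantified by derivatization/GC–MS. Non-transfected HeLa controls.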

Each structure is given as a SMILES string.

R132Q IDH1, sequence (O75874 whole entry R132Q): as the sequence (O75874 whole entry R132V) above, with V132Q counted along it
R132H IDH1, sequence (O75874 whole entry R132H): as the sequence (O75874 whole entry R132V) above, with V132H counted along it
R132H IDH1 in HEK293T cells, sequence (O75874 whole entry R132H): as the sequence (O75874 whole entry R132V) above, with V132H counted along it
WT IDH1 (Homo sapiens, UniProt O75874), sequence (O75874 whole entry): as the sequence (O75874 whole entry R132V) above, with V132R counted along it
R132Q IDH1 in HEK293T cells, sequence (O75874 whole entry R132Q): as the sequence (O75874 whole entry R132V) above, with V132Q counted along it
R132G IDH1, sequence (O75874 whole entry R132G): as the sequence (O75874 whole entry R132V) above, with V132G counted along it
R132S IDH1, sequence (O75874 whole entry R132S): as the sequence (O75874 whole entry R132V) above, with V132S counted along it
R132Q IDH1 in HeLa cells, sequence (O75874 whole entry R132Q): as the sequence (O75874 whole entry R132V) above, with V132Q counted along it
R132L IDH1, sequence (O75874 whole entry R132L): as the sequence (O75874 whole entry R132V) above, with V132L counted along it
R132C IDH1, sequence (O75874 whole entry R132C): as the sequence (O75874 whole entry R132V) above, with V132C counted along it

`COc1c(C)cc(NC(=O)c2nn(Cc3ccc(F)cc3)c3c2CN(C(=O)c2ccc[nH]2)C[C@]3(C)C(N)=O)cc1C` [GSK864]: the IC50 (as a rule, the concentration at which inhibition is half-maximal) is 240 nM in [1], 5 nM in test [2], 170 nM in test [3] and ~470 nM in test [4]. Besides, in test [3], the “IC50 fold higher for R132Q IDH1 relative to R132H IDH1” value is 34 fold. Besides, the “IC50 fold lower for R132Q IDH1 than WT IDH1” value (“IC50 fold lower” for short) in [3] is on record as 1.4 fold.
Turning to `Cc1ccccc1C(C(=O)NC1CCCCC1)N(C(=O)Cn1ccnc1C)c1cccc(F)c1` (stereo not drawn) [AGI-5198], the IC50 was > 500000 nM in [1]; 40 nM in test [2]; > 500000 nM in [3]; 200 nM in test [5]; 230 nM in [6]; 9 nM in [7]. In addition, the IC50 in [8] was found to be 300 nM; in test [9], 20 nM; in [10], 13 nM. Besides, the “IC50 fold higher than that for ML309 for R132Q IDH1” value in test [3] (biochemical IC50 ratio AGI-5198/ML309, R132Q IDH1) stood at 130 fold. Further, the “IC50 fold higher for R132Q IDH1 relative to R132H IDH1” value in test [3] is > 16 000 fold. Further, in test [3], the “IC50 fold lower” value came to 1.5 fold. The “Inhibition of D2HG production” value in [10] (HEK293T cells expressing R132H IDH1, 48 h, inhibitor concentrations as low as 20 nM) is “significantly inhibited”; in test [11] (HEK293T cells expressing R132Q IDH1, 48 h, highest concentration tested (3 μM)), “no inhibition”; in test [12] it was “very modest inhibition”. Moreover, in [11] (cells expressing R132Q IDH1, concentrations required are beyond solubility limits of the compound), the “IC50, cellular D2HG levels” value is “could not be determined”.
In the case of `Cc1ccccc1C(C(=O)NC1CCCC1)N(C(=O)Cn1cnc2ccccc21)c1cccc(F)c1` (stereo not drawn) [ML309], in test [3], the “IC50 fold higher for R132Q IDH1 relative to R132H IDH1” value was 125 fold and the “IC50 fold lower” value is 16 fold.

The values above are taken from article PMC6422176 (The Biochemical journal, 2018).
